From ChEMBL document CHEMBL3868585, “Absolute Configuration of Dihydro-β-agarofuran Sesquiterpenes from Maytenus jelskii and Their Potential Antitumor-Promoting Effects” (J Nat Prod, 2016)

Columns and labels:
Type in all cases: cell-based
Settings in all cases: human gammaherpesvirus 4
Raji [1] = test: Inhibition of TPA-induced EBV-early antigen activation in human Raji cells assessed as cell viability at 1000 molar ratio per TPA after 48 hrs by trypan blue staining method
In short: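 Raji cells treated 48 h at 37 °C with n-butyric acid (4 mmol), TPA (32 pmol) and test compound in DMSO at 1000 mol ratio/TPA; viability determined by Trypan Blue staining.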

Raji [2] = test: Inhibition of TPA-induced EBV-early antigen activation in human Raji cells after 48 hrs by immunofluorescence method relative to TPA
In short: (§1)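 Raji cells (EBV genome-carrying, virus nonproducer) grown in RPMI1640 with 10% FBS; 1 × 10^6 cells incubated 48 h at 37 °C in 1 mL medium with n-butyric acid (4 mmol), TPA (32 pmol) in DMSO, and test compound in 5 μL DMSO at 10, 100, 500 or 1000 mol ratio/TPA. EA-positive cells detected by indirect immunofluorescence with NPC patient serum, ≥500 cells counted; triplicates, expressed relative to butyrate+TPA control (100%).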

Raji [3] = test: Inhibition of TPA-induced EBV-early antigen activation in human Raji cells assessed as remaining activity at 100 molar ratio per TPA after 48 hrs by immunofluorescence method relative to TPA; in short: as §1
Raji [4] = test: Inhibition of TPA-induced EBV-early antigen activation in human Raji cells at 1000 molar ratio per TPA after 48 hrs by immunofluorescence method relative to TPA; in short: as §1
Raji [5] = test: Inhibition of TPA-induced EBV-early antigen activation in human Raji cells at 500 molar ratio per TPA after 48 hrs by immunofluorescence method relative to TPA; in short: as §1
Raji [6] = test: Inhibition of TPA-induced EBV-early antigen activation in human Raji cells at 100 molar ratio per TPA after 48 hrs by immunofluorescence method relative to TPA; in short: as §1
Raji [7] = test: Inhibition of TPA-induced EBV-early antigen activation in human Raji cells at 10 molar ratio per TPA after 48 hrs by immunofluorescence method relative to TPA; in short: as §1

SMILES | Cell viability (Raji [1]) [%] | inhibition (Raji [2]) | Activity (Raji [3]) [%] | inhibition (Raji [4]) [%] | inhibition (Raji [5]) [%] | inhibition (Raji [6]) [%] | inhibition (Raji [7]) [%]
CC(=O)O[C@@H]1[C@H](O)[C@@H](C)[C@]23OC(C)(C)[C@H](C[C@H](OC(=O)/C=C/c4ccccc4)[C@]2(C)[C@H]1OC(=O)c1ccccc1)[C@H]3O | > 60 | Dose-dependent effect |  |  |  |  | 
CC(=O)O[C@H]1[C@H](OC(=O)c2ccccc2)C[C@](C)(O)[C@]23OC(C)(C)[C@H](C[C@H](OC(=O)c4ccco4)[C@]12CO)[C@H]3OC(=O)c1ccccc1 | > 60 | Dose-dependent effect | 82.2 |  |  |  | 
CC(=O)O[C@@H]1C[C@](C)(O)[C@@]23C[C@@H](C[C@H](OC(=O)/C=C/c4ccccc4)[C@]2(C)[C@H]1OC(=O)c1ccco1)C(C)(C)O3 | > 60 | Dose-dependent effect |  |  |  |  | 
CC(=O)O[C@H]1[C@H](OC(=O)c2ccccc2)[C@@]2(C)[C@@H](OC(=O)/C=C/c3ccccc3)[C@@H](O)[C@@H]3[C@@H](OC(C)=O)[C@]2(OC3(C)C)[C@@](C)(O)[C@H]1OC(C)=O | > 60 | Dose-dependent effect | 88.6 |  |  |  | 
CC(=O)O[C@@H]1[C@H](O)[C@@H](C)[C@]23OC(C)(C)[C@H]([C@H](OC(C)=O)[C@H](OC(=O)c4ccccc4)[C@]2(C)[C@H]1OC(=O)c1ccoc1)[C@H]3OC(C)=O | > 60 | Dose-dependent effect | 87 |  |  |  | 
CC(=O)OC[C@]12[C@@H](OC(=O)c3ccco3)C[C@@H]3[C@@H](OC(=O)c4ccccc4)[C@]1(OC3(C)C)[C@@](C)(O)C[C@@H](OC(C)=O)[C@@H]2OC(C)=O | > 60 | Dose-dependent effect | 81.9 |  |  |  | 
CC1(C)O[C@]23C[C@H]1C[C@H](OC(=O)c1ccccc1)[C@]2(C)[C@@H](OC(=O)c1ccco1)CC[C@]3(C)O | > 60 | Dose-dependent effect |  |  |  |  | 
CC(=O)O[C@H]1[C@H](OC(=O)c2ccccc2)[C@@]2(C)[C@@H](OC(=O)/C=C/c3ccccc3)C[C@]3(O)C[C@]2(OC3(C)C)[C@@](C)(O)[C@H]1OC(C)=O | > 60 | Dose-dependent effect |  |  |  |  | 
CC(=O)O[C@@H]1[C@H](O)[C@@H](C)[C@]23OC(C)(C)[C@H](C[C@H](OC(=O)c4ccccc4)[C@]2(C)[C@H]1OC(=O)c1ccccc1)[C@H]3OC(C)=O | > 60 | Dose-dependent effect | 81 |  |  |  | 
CC(=O)O[C@@H]1[C@H](O)[C@@H](C)[C@]23OC(C)(C)[C@H](C[C@H](OC(=O)/C=C/c4ccccc4)[C@]2(C)[C@H]1OC(=O)c1ccccc1)[C@H]3OC(C)=O | > 60 | Dose-dependent effect |  |  |  |  | 
CC(=O)O[C@@H]1[C@H](O)[C@@H](C)[C@]23OC(C)(C)[C@H]([C@H](OC(C)=O)[C@H](OC(=O)c4ccccc4)[C@]2(C)[C@H]1OC(=O)c1ccccc1)[C@H]3OC(C)=O | > 60 | Dose-dependent effect | 79.5 |  |  |  | 
CC(=O)O[C@H]1[C@H](OC(=O)c2ccco2)[C@@]2(C)[C@@H](OC(=O)c3ccccc3)C[C@@H]3C[C@]2(OC3(C)C)[C@@](C)(O)[C@H]1OC(C)=O | > 60 | Dose-dependent effect |  |  |  |  | 
CC(=O)O[C@@H]1[C@H](O)[C@@H](C)[C@]23OC(C)(C)[C@H]([C@H](OC(C)=O)[C@H](OC(=O)c4ccccc4)[C@]2(C)[C@H]1OC(=O)c1ccccc1)[C@H]3O | > 60 | Dose-dependent effect | 76.3 | 100 | 69.9 | 23.7 | 2.2
CC(=O)O[C@H]1[C@@H]2C[C@@]3(OC2(C)C)[C@](C)([C@H]1OC(=O)c1ccccc1)[C@@H](OC(=O)c1ccccc1)[C@H](OC(C)=O)[C@H](OC(C)=O)[C@]3(C)O | > 60 | Dose-dependent effect | 79.3 |  |  |  | 
CC(=O)O[C@@H]1C[C@](C)(O)[C@@]23C[C@@H](C[C@H](OC(=O)c4ccccc4)[C@]2(C)[C@H]1OC(=O)c1ccco1)C(C)(C)O3 | > 60 | Dose-dependent effect |  |  |  |  | 
CC(=O)O[C@H]1[C@H](OC(=O)c2ccccc2)[C@@]2(C)[C@@H](OC(=O)/C=C/c3ccccc3)[C@@H](O)[C@@H]3C[C@]2(OC3(C)C)[C@@](C)(O)[C@H]1OC(C)=O | > 60 | Dose-dependent effect |  |  |  |  | 
CC(=O)O[C@@H]1[C@H](OC(C)=O)[C@@H](C)[C@@]23C[C@@H](C[C@H](OC(=O)c4ccccc4)[C@]2(C)[C@H]1OC(=O)c1ccco1)C(C)(C)O3 | > 60 | Dose-dependent effect |  |  |  |  | 
CC(=O)O[C@H]1[C@H](OC(=O)c2ccccc2)[C@@]2(C)[C@@H](OC(=O)/C=C/c3ccccc3)[C@@H](O)[C@@H]3[C@@H](O)[C@]2(OC3(C)C)[C@@](C)(O)[C@H]1OC(C)=O | > 60 | Dose-dependent effect | 85 |  |  |  | 
CC(=O)O[C@H]1[C@H](OC(=O)c2ccccc2)C[C@](C)(O)[C@]23OC(C)(C)[C@H](C[C@H](OC(=O)c4ccco4)[C@]12C)[C@H]3OC(=O)c1ccccc1 | > 60 | Dose-dependent effect |  |  |  |  | 
CC(=O)O[C@H]1[C@H](OC(=O)c2ccccc2)[C@@]2(C)[C@@H](OC(=O)/C=C/c3ccccc3)C[C@@H]3[C@@H](OC(C)=O)[C@]2(OC3(C)C)[C@@](C)(O)[C@H]1OC(=O)c1cccnc1 | > 60 | Dose-dependent effect |  |  |  |  | 
